From PubChem
RAD54 inh: inhibitors of human RAD54 branch migration, primary screen, biochemical, fluorescence, single point. inhibition, % at 10.4 µM. actives 0.14% (n = 360,000). DNA repair and recombination protein RAD54-like (Homo sapiens), Q92698. RAD54 Holliday junction branch migration, FAM/BHQ fluorescence;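 active means mean normalized replicate activity at least 40 and at least half of replicates scoring 40 or more; inconclusive means only one of the two criteria met; inactive means mean below 40 and under half of replicates reaching 40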;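 further: inhibitors cause a drop in the FAM fluorescence signal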
MLL AF4-AF9 inh: inhibitors of AF4 peptide binding to AF9, primary screen, biochemical, AlphaScreen, biotin-AF4 peptide, FLAG-AF9, single point | Protein AF-9 (Homo sapiens), P42568 | inhibition, % at 10 µM | actives 0.47% (n = 350,000);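 active means every replicate reaching a set inhibition limit, whatever the replicate mean, cut at about 25% in these data; inconclusive means mean inhibition reaches that limit but some replicates miss it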
dFosB act: activators of delta FosB homodimer, primary screen, biochemical, fluorescence polarization, TAMRA-CDK5 oligo, single point; purified delta FosB; percent of positive-control signal above neutral wells; AID 493131, 2011; activation, % at 25 µM; Protein FosB (Mus musculus), P13346; actives 0.99% (n = 340,000);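 active means mean activation above about 17%, with every replicate also reaching it, limit read from the data, passing the limit was not always enough; inconclusive means only one of the two conditions met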
S100A4 inh HTS: inhibitors of S100A4-myosin IIA peptide binding, primary screen, biochemical, fluorescence polarization, TAMRA-MyoIIA peptide; inhibition, % at 10.7 µM; actives 0.14% (n = 360,000); AID 652163, 2013; Protein S100-A4 (Homo sapiens), P26447;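 active means mean inhibition of at least 70% across replicates, with every replicate also reaching that level; inconclusive means mean inhibition reaches 70% but some replicates fall short; inactive means mean inhibition below 70%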
Target sequence (P26447 whole entry, looked up): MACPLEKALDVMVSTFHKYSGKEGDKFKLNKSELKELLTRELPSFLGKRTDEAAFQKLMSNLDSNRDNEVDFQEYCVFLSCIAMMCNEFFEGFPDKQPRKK
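assay system = human S100A4 monomer with TAMRA-labelled myosin IIA peptide | also added = labelled myosin peptide probe, 5 nM | incubation = 5 min between mix addition and reading | control set = DMSO and TFP controls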
RAD52 anneal inh: RAD52 DNA annealing inhibitors, primary screen, biochemical, FRET, single point, set 2. DNA repair protein RAD52 homolog (Homo sapiens), P43351. recombinant RAD52 DNA annealing, FRET fluorescence. inhibition, % at 18.7 µM. actives 0.46% (n = 360,000). AID 651710, 2012;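 active means every replicate showing at least 50% inhibition; inconclusive means mean inhibition at least 50% but not in every replicate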
Target sequence (P43351 whole entry, looked up): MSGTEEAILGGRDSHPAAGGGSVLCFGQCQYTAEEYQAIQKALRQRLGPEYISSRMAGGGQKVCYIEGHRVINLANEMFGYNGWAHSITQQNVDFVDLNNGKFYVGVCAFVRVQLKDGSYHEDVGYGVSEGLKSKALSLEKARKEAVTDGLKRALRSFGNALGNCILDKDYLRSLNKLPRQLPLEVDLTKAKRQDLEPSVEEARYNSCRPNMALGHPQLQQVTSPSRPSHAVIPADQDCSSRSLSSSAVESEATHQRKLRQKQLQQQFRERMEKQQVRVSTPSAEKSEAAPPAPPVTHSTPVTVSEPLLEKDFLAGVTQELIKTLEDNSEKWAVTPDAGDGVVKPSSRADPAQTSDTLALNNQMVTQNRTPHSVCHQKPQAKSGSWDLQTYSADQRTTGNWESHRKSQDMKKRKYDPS
RAD52 DNA ctr: DNA-binding compounds via dye displacement, dose response, artefact control for RAD52 inhibitor project, biochemical, fluorescence polarization, cherry-pick. shares compounds with RAD52 anneal inh. Salmon sperm DNA/acridine orange FP displacement. AC50, µM. actives 8% (n = 1,000);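 active means fitted half-maximal concentration for signal loss at or below twice the highest dose tested, in every separate run, actives reach about 64 µM in these data; inconclusive means runs disagree, or flat partial signal loss, or poor fit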
Hits are given with their value; - = inactive; ? = inconclusive; . = no result given; ! = not confirmed by another sample. Compounds with a hit are over-represented: about 1.5% of the library has one in this group of screens.

SMILES | RAD54 inh | MLL AF4-AF9 inh | dFosB act | S100A4 inh HTS | RAD52 anneal inh | RAD52 DNA ctr
O=C(Nc1ccc(S(=O)(=O)Nc2nccs2)cc1)c1ccc(F)cc1 | - | - | - | - | - | .
C[C@H](CO)N1C[C@H](C)[C@H](CN(C)CC2CCCCC2)Oc2c(NC(=O)Nc3ccccc3)cccc2C1=O | - | - | . | - | - | .
CCC(C)(C)c1ccc(OCCCC[n+]2cccc(C)c2)c(C(C)(C)CC)c1 | . | - | - | - | 76.4 | -
CCOc1cccc2sc(N(CCCN(C)C)C(=O)c3ccc(S(=O)(=O)N4CCc5ccccc5C4)cc3)nc12 | - | - | - | - | 54.9 | -
COc1ccc2[nH]c3c(C)c4ccncc4c(C)c3c2c1 | - | - | - | - | 99.6 | -
O=C(COC(=O)c1cccnc1SCC(=O)NCc1ccccc1)NCc1ccccc1 | - | . | - | . | . | .
CCCCN(CC)CCNC(=O)CCC(=O)Nc1ccc2nc(N3CCN(C)CC3)cc(C)c2c1 | - | - | - | - | 81.0 | -
C/C(Cn1ncc(N2CCOCC2)c(Cl)c1=O)=N\O | - | - | - | - | - | .
COc1ccc2nc3cc(Cl)ccc3c(Nc3ccc(O)c(CN4CCN(C)CC4)c3)c2c1 | . | 58.6 | 124.5 | - | 103.8 | 6.08µM
Cc1ccc(OCC(=O)N/N=C\c2ccc(C)o2)c([N+](=O)[O-])c1 | . | - | - | - | - | .
Cc1ccnc(NS(=O)(=O)c2ccc(NC(=O)c3ccccc3F)cc2)n1 | - | - | - | - | - | .
COc1ccc(C(CCN2CCOCC2)c2c(OC)cc(OC)c3c(-c4ccccc4)cc(=O)oc23)cc1 (stereo unspecified) | - | - | - | - | 50.6 | -
CN/C(=C/[N+](=O)[O-])NCCSCc1ccc(CN(C)C)o1 | - | - | - | - | 55 | -
Cc1ccc2oc(=O)c3cc(C(=O)NCCCN4CC(C)CC(C)C4)sc3c2c1 (stereo unspecified) | - | - | - | - | - | .
COc1ccc2nc3cc(Cl)ccc3c(C#N)c2c1 | - | - | - | - | - | .
CN(CC(=O)Nc1ccc(S(=O)(=O)N2CCCC2)cc1)CC(=O)Nc1cccc(F)c1 | - | - | - | - | 58.3 | -
COC(=O)C1=C(C)N(Cc2ccc(C(F)(F)F)cc2)C(=NCc2ccc(C(F)(F)F)cc2)NC1c1ccccc1 (stereo unspecified) | . | . | . | - | 58.8 | -
COc1ccc(OC)c2nc3c(C(=O)NCCN(C)C)cccc3nc12 | . | - | 87.1 | - | 104.6 | 4.71µM
CN(C)CCN(C(=O)c1ccc2ccccc2c1)c1nc2cc3c(cc2s1)OCO3 | - | ? | . | - | 66.5 | -
CCOC(=O)c1c(C)n(-c2ccc(C)cc2)c2ccc(OCC(O)CN3CCN(C)CC3)cc12 (stereo unspecified) | . | 41 | - | - | 97 | -
COC(=O)C1=C(C)N(Cc2cccc(C(F)(F)F)c2)C(=NCc2cccc(C(F)(F)F)c2)NC1c1ccc(Cl)cc1 (stereo unspecified) | . | . | . | - | 67.3 | -
c1ccc2c(c1)c1c(c3ccccc32)CN2CCCC2C1 (stereo unspecified) | . | - | - | - | 103.4 | 24.8µM
O=C(N[C@H]1CC[C@@H](CCNS(=O)(=O)c2cccc(Cl)c2)O[C@H]1CO)c1ccc(F)cc1 | - | - | . | - | - | .
COc1ccc(S(=O)(=O)N(C)C[C@@H]2Oc3ccc(NS(=O)(=O)c4c(C)noc4C)cc3C(=O)N([C@@H](C)CO)C[C@H]2C)cc1 | - | - | . | - | - | .
CN(C)S(=O)(=O)c1cccc(C(=O)OCC(=O)c2ccc3c(c2)NC(=O)CO3)c1 | - | - | - | - | - | .
SMILES | RAD54 inh | MLL AF4-AF9 inh | dFosB act | S100A4 inh HTS | RAD52 anneal inh | RAD52 DNA ctr
Cc1nc2cc(N)ccc2n1C1CCCCC1 | . | - | - | - | 90.6 | -
CCOc1ccc2[nH]c3c(c2c1)CNCC3 | - | - | - | - | 55.2 | -
CN(C1CCCCC1)S(=O)(=O)c1ccc(C(=O)Nc2sc3c(c2C(N)=O)CC(C)(C)NC3(C)C)cc1 | - | - | - | - | 77.8 | -
Oc1ccccc1/C=N/[n+]1ccccc1 | - | - | - | - | 58.2 | -
Nc1nc(NCc2ccco2)nc(Nc2ccccc2)c1[N+](=O)[O-] | - | - | - | - | - | .
CCC(=O)Nc1ccc(NC(=O)CSc2nnnn2-c2ccc(OC)cc2)cc1 | - | - | - | - | - | .
CN(C)c1ccc(/C=N/NC(=O)c2nnn(-c3nonc3N)c2COc2ccc(F)cc2)cc1 | - | - | - | - | - | .
COc1ccc(NC(=O)Nc2cccc3c2O[C@H](CN(C)C(=O)Nc2ccc(F)cc2)[C@H](C)CN([C@@H](C)CO)C3=O)cc1 | - | - | . | - | - | .
COCC(=O)N1[C@@H](CO)[C@@H](c2ccccc2)C12CN(C(=O)c1cccnc1)C2 | . | - | . | - | - | .
CC(=O)N(CCN(C)C)c1nc2cc3c(cc2s1)OCCO3 | - | - | - | - | 55.3 | -
CCOC(=O)c1c(-c2ccccc2)oc2ccc(OCC(O)CNCCN(C)C)cc12 (stereo unspecified) | - | 33.8 | - | - | 83.0 | -
CO[C@@H]1CN(C)C(=O)c2cc(NC(=O)Nc3cccc(F)c3)ccc2OC[C@@H](C)N(C(=O)C2CC2)C[C@H]1C | - | . | . | . | . | .
O=C(C1CCCC1)N1CCC(CC2CC(c3ccc(Cl)cc3)=NO2)(C(=O)NCC2CCCCC2)CC1 (stereo unspecified) | - | - | - | - | 99.3 | -
CCCN(CCC)CCCNC(=S)Nc1ccc2nc(N3CCN(CC)CC3)cc(C)c2c1 | . | - | - | - | 97.2 | -
Cc1nc2cc(N3CCOCC3)c(NC(=O)C3CC3)cc2c(=O)n1Cc1ccccc1 | - | . | - | . | . | .
COc1ccccc1NC(=O)N[C@H]1CC[C@H](CC(=O)N[C@H](C)c2ccccc2)O[C@@H]1CO | - | - | . | - | - | .
CN(C)CCCN(C(=O)c1ccco1)c1nc2cc3c(cc2s1)OCO3 | - | - | - | - | 54.4 | -
O=C(Nc1ccc(OC(F)F)cc1)c1ncc(Cl)c(Cl)c1Cl | . | - | - | - | - | .
CCN(CC)CCN(C(=O)c1ccc(Br)s1)c1nc2cc3c(cc2s1)OCCO3 | . | - | - | - | - | .
CN(C)CCNC(=O)c1cccc2ccc(-c3ccc(-c4ccccc4)cc3)nc12 | . | - | - | - | - | .
CCN(CC)CCN(C(=O)c1ccc(N2C(=O)CCC2=O)cc1)c1nc2cc3c(cc2s1)OCCO3 | . | - | - | - | 80.0 | -
Cc1cc(OCCCN2CCC(C(O)(c3ccccc3)c3ccccc3)CC2)ccc1Br | . | - | . | - | 55 | -
